13 compounds from ChEMBL document CHEMBL5325493, “Discovery of AD258 as a Sigma Receptor Ligand with Potent Antiallodynic Activity” (J Med Chem, 2023) can be followed below.

The source made the active and inactive calls. The rule behind the calls is not given here.

Data set [1] has as its target Sigma non-opioid intracellular receptor 1 (Rattus norvegicus) (UniProt Q9R0C9). The data set can be described thus: Selectivity ratio of Ki for binding affinity to rat liver homogenate S1R incubated for 2 hrs in absence of phenytoin to Ki for binding affinity to rat liver homogenate S1R incubated for 2 hrs in presence of phenytoin. It counts as tissue-based.
In data set [2] the target is Sigma non-opioid intracellular receptor 1 (Homo sapiens, UniProt Q99720). The data set can be described thus: Binding affinity to S1R (unknown origin). The method in brief: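 Rat liver homogenates from male Sprague Dawley rats in 50 mM Tris pH 8. […] Incubated 120 min at 37 °C, then filtration and scintillation counting. Ki is the mean ± SD of at least two experiments in duplicate.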
Sequence of Sigma non-opioid intracellular receptor 1 (Homo sapiens, UniProt Q99720) (Q99720 whole entry): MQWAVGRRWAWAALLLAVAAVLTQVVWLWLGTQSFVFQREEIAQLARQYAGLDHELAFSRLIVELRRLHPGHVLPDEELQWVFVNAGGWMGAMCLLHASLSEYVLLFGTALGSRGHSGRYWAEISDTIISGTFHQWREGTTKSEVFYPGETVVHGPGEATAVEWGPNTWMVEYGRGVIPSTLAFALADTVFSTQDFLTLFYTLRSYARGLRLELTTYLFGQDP

The target in data set [3] is Sigma intracellular receptor 2 (Homo sapiens, UniProt Q5BJF2). The data set can be described thus: Binding affinity to S2R (unknown origin).
Sequence of Sigma intracellular receptor 2 (Q5BJF2 whole entry): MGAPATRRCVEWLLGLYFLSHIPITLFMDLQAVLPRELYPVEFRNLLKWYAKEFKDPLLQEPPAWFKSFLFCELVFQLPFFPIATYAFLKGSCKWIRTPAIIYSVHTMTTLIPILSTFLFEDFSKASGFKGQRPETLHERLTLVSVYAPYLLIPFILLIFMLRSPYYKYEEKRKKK
Data set [4] in a line: Cytotoxicity against HCE cells assessed as reduction in cell viability at above 20 uM incubated for 1 hr by MTT assay. Type of data set: toxicity, cell-based. The following applies: human. An outline of the steps:
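HCE cells in MEM with 10% FBS, grown to 80–90% confluence. Exposed to compounds in free medium for 20 h. MTT (5 mg/mL in PBS, 1:5 of medium volume) then added for 1 h; formazan dissolved in DMSO and read at 540 nm. Viability expressed as % of untreated cells; three independent experiments.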

A short description of data set [5]: Cytotoxicity against HCE cells at 50 to 100 uM […] by LDH assay. The following applies: human, 1.25 h, dose 50-100 µM. It counts as toxicity, cell-based.
Data set [6] deals with Mus musculus. The data set is described as follows: Anti-allodynic activity against capsaicin-induced d sc dosed wild type CD1 mouse allodynia model assessed as reversal of capsaicin induced hypersensitivity by measuring latency value preincubated for 30 mins followed by capsaicin addition (reference value: 13.51 +/- 1.93 sec). It counts as functional. As to conditions: dose 10-40 mg/kg.

In data set [7] the test system is Mus musculus. The data set can be described thus: Anti-allodynic activity against capsaicin-induced wild type CD1 mouse allodynia model assessed as reversal of capsaicin induced hypersensitivity by measuring latency value at 20 mg/kg, sc preincubated for 5 with […] followed by compound addition for 30 mins prior to capsaicin stimulation. Type of data set: functional, organism-based.

Data set [8] can be described thus: Cytotoxicity against HCE cells assessed as reduction in cell viability at 100 uM […] by MTT assay. The following applies: human. It counts as toxicity, cell-based.
In data set [9] the test system is Mus musculus. The data set is described as follows: Anti-allodynic activity against capsaicin-induced wild type CD1 mouse allodynia model assessed as reversal of capsaicin induced hypersensitivity by measuring latency value at 40 mg/kg, sc preincubated for 5 with […] followed by compound addition for 30 mins prior to capsaicin stimulation. Type of data set: functional, organism-based. An outline of the steps:
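Female CD1 mice, 25–30 g, acclimated at least 1 week. Mechanical allodynia induced by intraplantar capsaicin; read-out is response latency to mechanical stimulation of the paw. Compound given s.c.; the S1R agonist PRE-084 (32 mg/kg, s.c.) was co-administered to test reversal. Values are mean ± SEM from 6–9 animals per group.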

In data set [10] the test system is Mus musculus. The data set can be described thus: Anti-allodynic activity against capsaicin-induced wild type CD1 mouse allodynia model assessed as reversal of capsaicin induced hypersensitivity by measuring latency value at 10 mg/kg, sc preincubated for 5 with […] followed by compound addition for 30 mins prior to capsaicin stimulation. It counts as functional, organism-based.

Data set [11] concerns Mus musculus. The data set is described as follows: Anti-allodynic activity against capsaicin-induced wild type CD1 mouse allodynia model assessed as reversal of capsaicin induced hypersensitivity by measuring latency value at 5 mg/kg, sc preincubated for 30 mins followed by capsaicin addition (reference value: 13.51 +/- 1.93 sec). Type of data set: functional, organism-based.

The target in data set [12] is Sigma non-opioid intracellular receptor 1 (Rattus norvegicus, UniProt Q9R0C9). The data set is described as follows: Displacement of [3H]-(+)-pentazocine from rat liver homogenate S1R incubated for 120 mins by liquid scintillation counting method. It counts as tissue-based.
Sequence of Sigma non-opioid intracellular receptor 1 (Rattus norvegicus, UniProt Q9R0C9) (Q9R0C9 whole entry): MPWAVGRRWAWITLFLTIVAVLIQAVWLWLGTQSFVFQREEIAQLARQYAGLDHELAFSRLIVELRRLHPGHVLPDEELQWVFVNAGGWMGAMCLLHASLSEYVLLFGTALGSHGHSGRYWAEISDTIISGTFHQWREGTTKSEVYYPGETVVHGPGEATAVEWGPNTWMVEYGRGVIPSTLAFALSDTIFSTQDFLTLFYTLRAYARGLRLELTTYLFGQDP
Data set [13] has as its system Mus musculus. The data set can be described thus: Anti-allodynic activity against capsaicin-induced wild type CD1 mouse allodynia model assessed as reversal of capsaicin induced hypersensitivity by measuring latency value at 0.6 to 1.25 mg/kg, sc preincubated for 30 mins followed by capsaicin addition (reference value: 13.51 +/- 1.93 sec). As to conditions: dose 0.6-1.25 mg/kg. Type of data set: functional, organism-based.

For data set [14], the target named is Mu-type opioid receptor (Homo sapiens) (UniProt P35372). The data set can be described thus: Inhibition of MOR (unknown origin) at 1 uM relative to control.
Sequence of Mu-type opioid receptor (Homo sapiens) (P35372 whole entry): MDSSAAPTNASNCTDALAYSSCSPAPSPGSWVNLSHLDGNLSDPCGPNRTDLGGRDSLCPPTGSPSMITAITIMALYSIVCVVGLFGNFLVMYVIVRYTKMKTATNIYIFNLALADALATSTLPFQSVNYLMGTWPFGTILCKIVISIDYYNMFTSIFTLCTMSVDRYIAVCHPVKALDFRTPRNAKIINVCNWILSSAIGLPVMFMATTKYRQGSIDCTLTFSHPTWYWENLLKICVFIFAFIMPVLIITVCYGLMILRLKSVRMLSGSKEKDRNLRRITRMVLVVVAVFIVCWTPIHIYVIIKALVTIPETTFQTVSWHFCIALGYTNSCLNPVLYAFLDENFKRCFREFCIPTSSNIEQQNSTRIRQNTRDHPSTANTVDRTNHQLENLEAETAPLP
Data set [15] deals with Mus musculus. The data set can be described thus: Anti-allodynic activity against capsaicin-induced wild type CD1 mouse allodynia model assessed as reversal of capsaicin induced hypersensitivity by measuring latency value at 1.25 mg/kg, sc preincubated for 5 with […] followed by compound addition for 30 mins prior to capsaicin stimulation. It counts as functional, organism-based.

Data set [16] has as its target Kappa-type opioid receptor (Homo sapiens) (UniProt P41145). The data set can be described thus: Inhibition of KOR (unknown origin) at 1 uM relative to control. An outline of the steps:
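Nonspecific binding defined with 10 µM naloxone. Filtration through PEI-presoaked filters, then scintillation counting.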

In data set [17] the target is Cannabinoid receptor 1 (Homo sapiens) (UniProt P21554). The data set can be described thus: Inhibition of CB1 (unknown origin) at 1 uM relative to control. An outline of the steps:
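Membranes from rat Chem-1 cells expressing human recombinant CB1, 5 µg per sample, in modified HEPES pH 7.4. […] Nonspecific binding with 10 µM CP 55,940. Compound tested at 1 µM; filtration and counting of specifically bound radioligand.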

Data set [18] is described as follows: Toxicity in wild type CD1 mouse assessed as effect on motor coordination at 1.25 mg/kg, sc measured upto 240 mins by rotarod test. It counts as organism-based. As to conditions: in vivo, time < 240 hrs. The method in brief:
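Female CD1 mice on rotarod; latency to fall recorded immediately before and at several times over 4 h after s.c. dosing. Vehicle was 5% DMSO in saline; pregabalin 60 mg/kg s.c. served as the motor-deficit control. Mean ± SEM from 6–7 animals, analysed by 2-way repeated-measures ANOVA with Student–Newman–Keuls test.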

In data set [19] the target is Cannabinoid receptor 2 (Homo sapiens) (UniProt P34972). The data set can be described thus: Inhibition of CB2 (unknown origin) at 1 uM relative to control. The method in brief: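 Membranes from CHO-K1 cells expressing human CB2, 30 µg per sample, in modified HEPES pH 7.0. […] Nonspecific binding with 10 µM R(+)-WIN-55,212-2. Compound tested at 1 µM; bound radioligand counted after filtration.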
Sequence of Cannabinoid receptor 2 (Homo sapiens) (P34972 whole entry): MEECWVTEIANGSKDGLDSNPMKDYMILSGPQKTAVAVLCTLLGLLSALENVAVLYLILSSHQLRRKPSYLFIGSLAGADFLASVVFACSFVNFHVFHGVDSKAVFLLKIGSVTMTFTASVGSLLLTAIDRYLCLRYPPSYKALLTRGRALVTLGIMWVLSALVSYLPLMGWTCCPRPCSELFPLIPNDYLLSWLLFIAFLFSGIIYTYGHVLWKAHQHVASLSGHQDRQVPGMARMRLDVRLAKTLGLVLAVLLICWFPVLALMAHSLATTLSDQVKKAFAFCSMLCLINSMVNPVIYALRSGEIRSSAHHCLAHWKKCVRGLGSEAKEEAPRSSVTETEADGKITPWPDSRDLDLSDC

Data set [20] deals with Delta-type opioid receptor (Homo sapiens) (UniProt P41143). The data set is described as follows: Inhibition of DOR (unknown origin) at 1 uM relative to control.
Sequence of Delta-type opioid receptor (Homo sapiens) (P41143 whole entry): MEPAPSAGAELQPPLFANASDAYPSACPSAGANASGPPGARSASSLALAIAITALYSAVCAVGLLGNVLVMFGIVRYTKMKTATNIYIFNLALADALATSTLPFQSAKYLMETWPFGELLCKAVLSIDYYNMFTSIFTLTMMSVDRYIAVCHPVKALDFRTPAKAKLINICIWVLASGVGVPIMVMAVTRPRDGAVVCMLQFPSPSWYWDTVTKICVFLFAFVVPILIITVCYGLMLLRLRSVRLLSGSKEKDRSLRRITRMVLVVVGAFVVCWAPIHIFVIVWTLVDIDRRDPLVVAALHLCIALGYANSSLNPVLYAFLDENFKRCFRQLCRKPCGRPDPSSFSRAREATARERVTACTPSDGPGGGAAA
A short description of data set [21]: Toxicity in wild type CD1 mouse assessed as effect on motor coordination at 60 mg/kg, sc measured upto 240 mins by rotarod test. It counts as organism-based. The following applies: in vivo, 4 h. The method in brief: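 Female CD1 mice, 25–30 g. Latency to fall from the rotarod was recorded immediately before and several times after s.c. dosing, over 4 h; vehicle was DMSO 5% in saline. Mean ± SEM from 6–7 animals; 2-way repeated measures ANOVA followed by Student–Newman–Keuls test against time 0.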

Sequence of Kappa-type opioid receptor (Homo sapiens) (P41145 whole entry): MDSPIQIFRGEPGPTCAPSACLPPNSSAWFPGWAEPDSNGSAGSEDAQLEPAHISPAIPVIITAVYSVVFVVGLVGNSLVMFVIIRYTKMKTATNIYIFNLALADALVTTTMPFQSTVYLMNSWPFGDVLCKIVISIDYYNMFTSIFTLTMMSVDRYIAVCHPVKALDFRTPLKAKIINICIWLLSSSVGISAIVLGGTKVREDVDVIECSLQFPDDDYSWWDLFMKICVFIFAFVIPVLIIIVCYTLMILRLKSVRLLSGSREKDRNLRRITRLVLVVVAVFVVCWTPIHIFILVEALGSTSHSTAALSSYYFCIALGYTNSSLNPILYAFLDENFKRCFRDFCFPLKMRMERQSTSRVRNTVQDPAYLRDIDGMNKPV
Sequence of Cannabinoid receptor 1 (Homo sapiens) (P21554 whole entry): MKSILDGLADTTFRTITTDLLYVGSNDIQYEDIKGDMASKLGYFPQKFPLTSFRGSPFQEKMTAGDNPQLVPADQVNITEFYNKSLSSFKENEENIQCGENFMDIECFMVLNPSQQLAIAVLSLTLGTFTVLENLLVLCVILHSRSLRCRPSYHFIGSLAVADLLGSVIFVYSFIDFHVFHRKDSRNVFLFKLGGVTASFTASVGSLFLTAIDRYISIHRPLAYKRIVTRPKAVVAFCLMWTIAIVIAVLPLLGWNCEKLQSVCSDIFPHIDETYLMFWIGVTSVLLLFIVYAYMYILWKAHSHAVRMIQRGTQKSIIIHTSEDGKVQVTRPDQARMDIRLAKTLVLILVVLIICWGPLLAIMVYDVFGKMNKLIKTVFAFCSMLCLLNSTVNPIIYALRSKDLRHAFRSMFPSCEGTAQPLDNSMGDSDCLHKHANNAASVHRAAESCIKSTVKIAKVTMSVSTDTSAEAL
Sequence of Sigma non-opioid intracellular receptor 1 (Rattus norvegicus) (Q9R0C9 whole entry): as the sequence (Q9R0C9 whole entry) above

Regarding `C=CCN1CC[C@@]2(C)C[C@@H]1Cc1ccc(O)cc12`, the Ratio Ki in data set [1] came to 5.8.

With `c1ccc(CN2CCC3(CCc4ccccc4S3)CC2)cc1`, the Ki worked out at 9.2 nM in [2] and 6.4 nM in data set [3].

For the compound `c1ccc(CCN2CCC3(CCN(CCc4ccccc4)C3)C2)cc1`, the Activity result in [4] is “Toxic”; in data set [5], “Toxic”; in the data set on Mus musculus [6], “Dose-Dependent Effect”; in [8], “Toxic”. In addition, the outcome in the data set with Mus musculus [7] was inactive.

For `COC1Cc2ccccc2C2(CCC(N(C)CC3CCCCC3)CC2)O1` (stereo not given), the Ki worked out at 1.9 nM in data set [2] and 12 nM in data set [3].

Consider `Cl.O=C(OCCN1CCOCC1)C1(c2ccccc2)CCCCC1`, for which the Activity result in data set [4] was “Toxic”.

Consider `CN1CCN(CCc2ccc(Cl)c(Cl)c2)CC1`, for which the result in the data set with Mus musculus [9] was inactive.

`c1ccc(CCN2CCC3(CCN(c4ccccc4)C3)C2)cc1` (stereo not given): the Activity entry in [4] was “Toxic”; in data set [5], “Toxic”; with Mus musculus [6], “Dose-Dependent Effect”; in data set [8] it was “Toxic”. In addition, the result in the data set with Mus musculus [7] was inactive.

Turning to `O=[N+]([O-])c1ccc(N2CCC3(CCN(CCc4ccccc4)C3)C2)cc1` (stereo not given), in the data set on Mus musculus [10], the result was inactive. Besides, the Activity result in the data set on Mus musculus [6] is “Dose-Dependent Effect”; in the data set on Mus musculus [6] (0.5 h, at 10 to 40 mg/kg), 100%; in data set [8], 50%. In addition, in the data set with Mus musculus [11], the result was Active.

Turning to `O=C(Cc1ccc(Cl)c(Cl)c1)N1CCC2(CCN(CCc3ccccc3)C2)C1` (stereo not given), the Activity result was “Dose-Dependent Effect” in the data set on Mus musculus [6] and 100% with Mus musculus [6] (0.5 h, at 10 to 40 mg/kg). In the data set with Mus musculus [9], the outcome was inactive.

The compound `c1ccc2c(c1)Nc1ccccc1S2` [PHENOTHIAZINE] returned an inhibition constant (Ki) in [12] of 4.3 nM.

With `c1ccc(CN2CCC3(CC2)OCC(c2ccccc2)CO3)cc1`, the results for the Ki in [2] and in [3] were 0.013 nM and 813 nM, respectively.

`N#Cc1ccc(N2CCC3(CCN(CCc4ccccc4)C3)C2)cc1` (stereo not given): the outcome in the data set with Mus musculus [13] was Active. Also, the inhibition in [14], in data set [16], in [17], in data set [19] and in [20] was less than 50% each time. For the same compound, the result in the data set on Mus musculus [15] was inactive. For the same compound, the Activity result is “Toxic” in data set [5]; “Non-Toxic” in data set [18]; “Dose-Dependent Effect” with Mus musculus [6]; 100% with Mus musculus [6] (0.5 h, at 10 to 40 mg/kg).

In the case of `CC(C)C[C@H](CN)CC(=O)O` [PREGABALIN], the Activity entry in data set [21] was “Toxic”.
